Drawing on ChEMBL document CHEMBL2203101, “Molecular hybridization of bioactives: synthesis and antitubercular evaluation of novel dibenzofuran embodied homoisoflavonoids via Baylis-Hillman reaction” (Bioorg Med Chem Lett, 2012), this text covers logP and MIC for 14 compounds.

The nature of data set [1]: Lipophilicity, log P of the compound. Format: physicochemical. As to conditions: octanol/water.
Data set [2] concerns Mycobacterium tuberculosis. Description: Antimycobacterial activity against Mycobacterium tuberculosis H37Rv ATCC 27294 after 28 days by agar dilution method. It is filed as functional. As to conditions: H37Rv ATCC 27294, 672 h. The method in brief: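 Compounds and reference drugs were tenfold serially diluted into Middlebrook 7H11 agar with OADC supplement. The inoculum came from fresh 7H11/OADC slants, was adjusted to 1 mg/mL (wet weight) in 0.05% Tween 80 saline, and was diluted 10^-2 to give 10^7 cfu/mL. Bacterial suspension was spotted onto the drug-containing agar tubes, incubated at 37 C, and final readings were taken after 28 days.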

Converted amounts (≈) assume the structure as drawn.

In data set [1], `COc1cccc2c1OC/C(=C\c1ccc3oc4ccccc4c3c1)C2=O` came in with a logP of 3.56. Moreover, the MIC in data set [2] is 25 µg/mL (≈ 70.2 µM). The corresponding values for `Cc1ccc2c(c1)C(=O)/C(=C/c1ccc3oc4ccccc4c3c1)CO2` are 4.17 and 25 µg/mL (≈ 73.4 µM). The corresponding values for `O=C1/C(=C/c2ccc3oc4ccccc4c3c2)COc2ccc3ccccc3c21` are 4.68 and 25 µg/mL (≈ 66.4 µM).

`NC(=O)c1cnccn1` [PYRAZINAMIDE]: in data set [2], the lowest concentration to inhibit growth (MIC) was 50 µg/mL (≈ 406 µM).

`O=C1/C(=C/c2ccc3oc4ccccc4c3c2)COc2ccccc21` came in with a logP in data set [1] of 3.69. Besides, in data set [2], the MIC was 25 µg/mL (≈ 76.6 µM). Consider `COc1ccc2c(c1)C(=O)/C(=C/c1ccc3oc4ccccc4c3c1)CO2`, for which the logP in data set [1] turned out to be 3.56. Further, in data set [2], inhibition of growth (MIC) required 25 µg/mL (≈ 70.2 µM).

In data set [1], `CC(C)(C)c1ccc2c(c1)C(=O)/C(=C/c1ccc3oc4ccccc4c3c1)CO2` displayed a logP of 5.39. Moreover, the lowest concentration to inhibit growth in data set [2] (MIC) was 25 µg/mL (≈ 65.4 µM). Compound `CC[C@@H](CO)NCCN[C@@H](CC)CO` [ETHAMBUTOL] returned an MIC in data set [2] of 3.13 µg/mL (≈ 15.3 µM). `O=C1/C(=C/c2ccc3oc4ccccc4c3c2)COc2ccc3oc4ccccc4c3c21` returned a logP in data set [1] of 4.35. Moreover, the minimal inhibitory concentration (MIC) in data set [2] stood at 25 µg/mL (≈ 60 µM). The corresponding values for `O=C1/C(=C/c2ccc3oc4ccccc4c3c2)COc2c1ccc1ccccc21` are 4.68 and 25 µg/mL (≈ 66.4 µM). The like results for `O=C1/C(=C/c2ccc3oc4ccccc4c3c2)COc2ccc3[nH]c4ccccc4c3c21` were, in that order, 4.38 and 25 µg/mL (≈ 60.2 µM). On to `O=C1/C(=C/c2ccc3oc4ccccc4c3c2)COc2ccc(F)cc21`, for which the logP in data set [1] stood at 3.84. This compound gave an MIC in data set [2] of 12.5 µg/mL (≈ 36.3 µM). Compound `NNC(=O)c1ccncc1` [ISONIAZID] showed an MIC in data set [2] of 0.1 µg/mL (≈ 0.729 µM). The compound `O=C1/C(=C/c2ccc3oc4ccccc4c3c2)COc2ccc(Br)cc21` came in with a logP in data set [1] of 4.51. Further, in data set [2], the MIC came out at 12.5 µg/mL (≈ 30.8 µM).
